According to paper PMC2885444 (The Biochemical journal, 2009):
Each block holds one substance with its values, some of them ahead of it.

Assays:
CHD4 PHD2 finger = CHD4 PHD2 finger (Homo sapiens, UniProt Q14839); test: NMR titration; format: binding; conditions: for NMR exchange regime: 1H,15N HSQC titration, NMR time scale
[1] = tested on: CHD4 PHD2 finger (GST-fusion); format: binding; conditions: C-terminal biotinylated peptides (residues 1–21; H3K27/H3K36 residues 21–44), streptavidin–Sepharose beads, 50 mM Tris pH 7.5, 150 mM NaCl, 0.05% Nonidet P-40; anti-GST HRP detection
CHD4 PHD2 F448A mutant = test: Binding and NMR of F448A mutant; conditions: F448A mutant vs wild-type
In short: (§1)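 Point mutant of the PHD2 finger was made by PCR mutagenesis and expressed as a GST fusion in E. coli BL21(DE3) pLysS on ¹⁵NH₄Cl minimal medium. It was purified on glutathione beads, tag-cleaved, then held in 20 mM Tris pH 6.8–7.5, 150 mM NaCl, 10 mM DTT and 1 mM NaN₃. ¹H,¹⁵N HSQC was run at 500 MHz with increasing 12-mer histone tail peptides. Kd came from a nonlinear least-squares fit of normalized shift changes.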

[2] = tested on: CHD4 PHD2 finger, Asp^454 substituted with valine; test: Binding of PHD2 with Asp454 substituted with valine; conditions: Asp454 to valine mutant
[3] = tested on: PHD fingers of BHC80 and AIRE (mutants); conditions: aspartate to alanine or hydrophobic residue to tryptophan; ref [17],[27]; cited from earlier work
CHD4 PHD2 E447A mutant = CHD4 PHD2 E447A mutant (Homo sapiens, UniProt Q14839, E450A); test: NMR titration, E447A mutant; format: binding
Sequence of CHD4 PHD2 E447A mutant (Q14839 449-496 E450A limits assumed): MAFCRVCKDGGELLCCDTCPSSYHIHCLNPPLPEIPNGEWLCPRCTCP
In short: as §1

CHD4 PHD2 C460W mutant = CHD4 PHD2 C460W mutant (Homo sapiens, UniProt Q14839, C463W); test: NMR titration, C460W mutant; format: binding
Sequence of CHD4 PHD2 C460W mutant (Q14839 449-496 C463W limits assumed): as the sequence (Q14839 449-496 E450A limits assumed) above, with A2E, C15W counted along it
In short: as §1

Sequence of CHD4 PHD2 finger (Q14839 449-496 limits assumed): as the sequence (Q14839 449-496 E450A limits assumed) above, with A2E counted along it

Substance: H3K4me1: histone H3 mono-methylated at Lys^4
Binding in pull-down (Western blot) [1]: significantly weaker

Substance: H3K9ac: histone H3 acetylated at Lys^9 (20-mer, Anaspec, in NMR; residues 1–21 in pull-down)
Binding compared with wild-type (CHD4 PHD2 F448A mutant): more weakly | NMR exchange regime (CHD4 PHD2 finger): intermediate-to-fast exchange regime

Substance: H3K9me1: histone H3 mono-methylated at Lys^9
Binding in pull-down (Western blot) [1]: able to recognize

Further lines, with some results ahead:

NMR changes on titration (CHD4 PHD2 finger; wild-type PHD2, even a 10-fold excess of peptide): no changes
Substance: H3(3-10): peptide comprising residues Thr^3–Ser^10 but lacking Ala^1 and Arg^2 (TKQTARKS)

NMR exchange regime (CHD4 PHD2 finger): fast exchange regime
Substance: H3K4me3: histone H3 tri-methylated at Lys^4
Binding in pull-down (Western blot) [1]: significantly weaker

Binding compared with wild-type (CHD4 PHD2 F448A mutant): more weakly | Binding compared with wild-type [2]: significantly compromised | NMR exchange regime (CHD4 PHD2 finger): intermediate-to-fast exchange regime
Substance: H3K9me3: histone H3 tri-methylated at Lys^9

NMR exchange regime (CHD4 PHD2 finger): intermediate-to-fast exchange regime | Kd (CHD4 PHD2 E447A mutant; E447A mutant): 900 µM | Binding compared with wild-type (CHD4 PHD2 E447A mutant; E447A mutant vs wild-type): significantly weaker | Kd (CHD4 PHD2 C460W mutant; C460W mutant): 3700 µM | Binding compared with wild-type (CHD4 PHD2 C460W mutant; C460W mutant vs wild-type): significantly weaker
Substance: unmodified H3: unmodified histone H3 N-terminal tail peptide (residues 1–21 biotinylated in pull-down; 12-mer in NMR)
Interaction with mutant PHD fingers [3]: abolish interactions
